The text below walks through data of ChEMBL document CHEMBL3352338, “Development and biological evaluation of potent and selective c-KIT(D816V) inhibitors” (J Med Chem, 2014).

Assay [1] is described as follows: Induction of apoptosis in human HMC-1.2 cells assessed as apoptotic cells at 1 uM after 48 hrs by TUNEL staining (reference value: 0.849%). The format is functional.
Assay [2] can be described thus: Cell cycle arrest in human HMC-1.2 cells assessed as accumulation at sub-G1 phase after 24 hrs by flow cytometric analysis. Format: functional, cell-based. The gist of the method: (§1)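 HMC-1.2 cells exposed to increasing concentrations for 24 h; cell cycle distribution (SubG1/G1 fraction) measured by flow cytometry.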
In general terms: A flow cytometer gives signals particle by particle.

Assay [3] in a line: Cell cycle arrest in human HMC-1.2 cells assessed as accumulation at G1 phase after 24 hrs by flow cytometric analysis. The format is functional, cell-based. The gist of the method:
as §1

The nature of assay [4]: Induction of apoptosis in human HMC-1.2 cells assessed as apoptotic cells at 5 uM after 48 hrs by TUNEL staining (reference value: 0.849%). The format is functional.
The target of assay [5] is Phosphatidylinositol 4,5-bisphosphate 3-kinase catalytic subunit alpha isoform (Homo sapiens, UniProt P42336). Description: Inhibition of PI3Kalpha (unknown origin).
The nature of assay [6]: Induction of apoptosis in human HMC-1.2 cells assessed as apoptotic cells at 0.1 uM after 48 hrs by TUNEL staining (reference value: 0.849%). The format is functional.

Chain of Phosphatidylinositol 4,5-bisphosphate 3-kinase catalytic subunit alpha isoform (P42336 whole entry, canonical isoform): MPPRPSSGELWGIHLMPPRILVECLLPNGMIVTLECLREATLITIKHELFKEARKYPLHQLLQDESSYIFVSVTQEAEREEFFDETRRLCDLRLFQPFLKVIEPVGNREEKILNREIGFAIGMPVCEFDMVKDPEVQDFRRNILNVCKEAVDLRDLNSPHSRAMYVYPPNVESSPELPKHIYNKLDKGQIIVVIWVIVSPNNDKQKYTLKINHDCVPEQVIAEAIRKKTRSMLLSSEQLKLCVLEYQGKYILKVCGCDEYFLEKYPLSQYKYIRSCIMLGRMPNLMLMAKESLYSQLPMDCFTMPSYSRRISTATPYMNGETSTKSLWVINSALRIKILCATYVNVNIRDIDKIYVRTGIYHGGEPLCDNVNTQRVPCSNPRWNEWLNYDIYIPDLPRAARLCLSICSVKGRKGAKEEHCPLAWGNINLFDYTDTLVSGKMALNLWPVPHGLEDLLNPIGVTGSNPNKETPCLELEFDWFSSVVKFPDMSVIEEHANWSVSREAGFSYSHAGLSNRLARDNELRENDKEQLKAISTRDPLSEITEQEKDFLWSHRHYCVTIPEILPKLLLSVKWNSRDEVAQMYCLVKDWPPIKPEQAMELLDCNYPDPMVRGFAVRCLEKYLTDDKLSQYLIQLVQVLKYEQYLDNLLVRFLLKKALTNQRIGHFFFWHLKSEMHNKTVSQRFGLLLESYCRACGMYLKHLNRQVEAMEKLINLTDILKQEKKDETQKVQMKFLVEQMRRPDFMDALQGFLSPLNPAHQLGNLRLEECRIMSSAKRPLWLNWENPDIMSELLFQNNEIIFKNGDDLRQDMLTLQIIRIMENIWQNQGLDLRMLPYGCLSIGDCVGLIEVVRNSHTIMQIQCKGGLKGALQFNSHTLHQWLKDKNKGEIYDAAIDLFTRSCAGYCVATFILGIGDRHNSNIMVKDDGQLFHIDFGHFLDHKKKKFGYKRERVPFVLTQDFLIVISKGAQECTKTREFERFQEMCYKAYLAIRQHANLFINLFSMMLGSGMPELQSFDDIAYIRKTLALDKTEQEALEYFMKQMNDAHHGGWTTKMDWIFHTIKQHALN

In the case of `COc1ccc(-c2cnc3[nH]cc(-c4ccc(OC)c(OC)c4)c3c2)cc1OC`, the Activity in assay [1] came out at 13.3%; in assay [4] it was 69.9%; in assay [6], 0.732%. For the same compound, the inhibition result in assay [2] and in assay [3] was “Dose-dependent effect” in each case. For the same compound, the IC50 in assay [5] was greater than 10 µM.

For orientation: IC50 means the concentration that inhibits the measured activity by half.
